“And” between values parts separate entries of the source, which are not always exact repeats. Equal entries are not always repeated. The source made the active and inactive calls. The rule behind the calls is not given here.
Key:
Mus musculus [1] = organism: Mus musculus; assay: Compound was tested for persistent effect, percent inhibition contraction that is not reversed significantly by >=20 washings following a 30 min incubation at 20 nM.; type: functional
[2] = molecular target: Mu-type opioid receptor (Homo sapiens) (UniProt P35372); assay: Irreversible antagonist activity at mu receptor by determining by ileal response to morphine after 30 min incubation at 20 nM; type: functional
Mu-type opioid receptor (Homo sapiens), sequence (P35372 whole entry): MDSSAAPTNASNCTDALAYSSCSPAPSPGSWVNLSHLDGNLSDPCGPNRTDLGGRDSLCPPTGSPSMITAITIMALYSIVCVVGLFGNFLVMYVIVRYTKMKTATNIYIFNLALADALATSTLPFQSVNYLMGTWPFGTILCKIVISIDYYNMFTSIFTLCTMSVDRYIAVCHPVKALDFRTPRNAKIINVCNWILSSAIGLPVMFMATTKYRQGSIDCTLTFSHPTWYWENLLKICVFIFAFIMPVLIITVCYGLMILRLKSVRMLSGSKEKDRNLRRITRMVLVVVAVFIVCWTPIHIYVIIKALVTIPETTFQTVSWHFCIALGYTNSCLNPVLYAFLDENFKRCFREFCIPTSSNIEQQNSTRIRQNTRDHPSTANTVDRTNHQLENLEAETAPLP

Mus musculus [3] = organism: Mus musculus; assay: (§1) The agonist potency was assessed by measuring the inhibition of contraction at a single concentration (200 nM).; type: functional
Cavia porcellus [4] = organism: Cavia porcellus; assay: The agonist potency in the guinea pig ileal longitudinal muscle preparation (GPI) was determined relative to morphine as control; type: functional, Muscle tissue
[5] = molecular target: Kappa-type opioid receptor (Homo sapiens) (UniProt P41145); assay: Irreversible antagonist activity at kappa receptor as ileal response to ethylketazocine after 30 min incubation at 20 nM; type: functional
Kappa-type opioid receptor (Homo sapiens), sequence (P41145 whole entry): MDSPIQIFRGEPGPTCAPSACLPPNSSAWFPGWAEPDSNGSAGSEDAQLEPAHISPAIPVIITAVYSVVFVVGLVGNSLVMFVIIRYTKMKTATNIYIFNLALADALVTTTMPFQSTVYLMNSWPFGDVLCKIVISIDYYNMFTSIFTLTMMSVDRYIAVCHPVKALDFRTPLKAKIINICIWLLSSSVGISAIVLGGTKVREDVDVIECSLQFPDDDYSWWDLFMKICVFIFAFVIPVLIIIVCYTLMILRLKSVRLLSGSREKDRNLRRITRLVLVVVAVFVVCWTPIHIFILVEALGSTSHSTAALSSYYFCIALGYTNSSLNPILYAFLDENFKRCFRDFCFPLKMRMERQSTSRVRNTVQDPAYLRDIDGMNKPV

Cavia porcellus [6] = organism: Cavia porcellus; assay: Compound was tested for persistent effect, percent inhibition of twitch that is not reversed by >=20 washings following 30 -min incubation at 20 nM; type: functional
[7] = molecular target: Mu-type opioid receptor (Mus musculus) (UniProt P42866); assay: Irreversible antagonist activity at mouse vas deferens mu receptor against DADLE after 30 min at 200 nM; type: functional, tissue-based
Mu-type opioid receptor (Mus musculus), sequence (P42866 whole entry): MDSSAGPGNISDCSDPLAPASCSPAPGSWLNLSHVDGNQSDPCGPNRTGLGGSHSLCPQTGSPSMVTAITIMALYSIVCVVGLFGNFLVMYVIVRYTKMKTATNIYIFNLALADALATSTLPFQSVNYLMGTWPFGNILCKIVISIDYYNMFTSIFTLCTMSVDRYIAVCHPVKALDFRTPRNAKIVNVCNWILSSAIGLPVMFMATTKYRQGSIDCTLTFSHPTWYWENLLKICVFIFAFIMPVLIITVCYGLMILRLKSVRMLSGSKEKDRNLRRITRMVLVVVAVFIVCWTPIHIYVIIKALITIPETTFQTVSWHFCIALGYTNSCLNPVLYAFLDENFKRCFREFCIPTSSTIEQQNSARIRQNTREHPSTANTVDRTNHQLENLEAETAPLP

[8] = molecular target: Mu-type opioid receptor (Homo sapiens) (UniProt P35372); assay: Compound was tested for irreversible antagonist activity at mu receptor by determining by MVD response to morphine after 30 min incubation at 200 nM; type: functional
[9] = molecular target: Mu-type opioid receptor (Homo sapiens) (UniProt P35372); assay: Compound was tested for irreversible antagonist activity at mu receptor by determining by MVD response to DADLE after 30 min incubation at 20 nM; type: functional
[10] = molecular target: Mu-type opioid receptor (Homo sapiens) (UniProt P35372); assay: Compound was tested for irreversible antagonist activity at mu receptor by determining by MVD response to DADLE after 30 min incubation at 10 nM; type: functional
Cavia porcellus [11] = organism: Cavia porcellus; assay: Evaluated for the inhibition concentration in the guinea pig ileal longitudinal muscle preparation (GPI); type: functional, Muscle tissue
[12] = (§2) Compound was tested for irreversible antagonist activity at kappa receptor by determining by ileal response to ethylketazocine after 30 min incubation at 1000 nM; type: functional
Mus musculus [13] = organism: Mus musculus; assay: The agonist potency was assessed by measuring the inhibition of contraction at a single concentration (30 nM).; type: functional
[14] = molecular target: Mu-type opioid receptor (Homo sapiens) (UniProt P35372); assay: Compound was tested for irreversible antagonist activity at mu receptor by determining by MVD response to DADLE after 30 min incubation at 30 nM; type: functional
[15] = molecular target: Mu-type opioid receptor (Homo sapiens) (UniProt P35372); assay: Compound was tested for irreversible antagonist activity at mu receptor by determining by ileal response to morphine after 30 min incubation at 200 nM; type: functional
Cavia porcellus [16] = organism: Cavia porcellus; assay: (§3) Compound was tested for persistent effect, percent inhibition of twitch that is not reversed by >=20 washings following 30 -min incubation at 200 nM; type: functional
[17] = molecular target: Mu-type opioid receptor (Homo sapiens) (UniProt P35372); assay: Compound was tested for irreversible antagonist activity at mu receptor by determining by ileal response to morphine after 30 min incubation at 20 nM; type: functional
[18] = molecular target: Kappa-type opioid receptor (Homo sapiens) (UniProt P41145); assay: Compound was tested for irreversible antagonist activity at kappa receptor by determining by ileal response to ethylketazocine after 30 min incubation at 20 nM; type: functional
[19] = molecular target: Mu-type opioid receptor (Homo sapiens) (UniProt P35372); assay: Compound was tested for irreversible antagonist activity at mu receptor by determining by MVD response to morphine after 30 min incubation at 20 nM; type: functional
[20] = molecular target: Mu-type opioid receptor (Homo sapiens) (UniProt P35372); assay: Compound was tested for irreversible antagonist activity at mu receptor by determining by MVD response to DADLE after 30 min incubation at […]; type: functional
[21] = molecular target: Mu-type opioid receptor (Homo sapiens) (UniProt P35372); assay: Compound was tested for irreversible antagonist activity at mu receptor by determining by MVD response to DADLE after 30 min incubation at 100 nM; type: functional
[22] = molecular target: Kappa-type opioid receptor (Homo sapiens) (UniProt P41145); assay: as §2; type: functional
[23] = The relative rate (to beta FNA) in the reaction of Michael acceptors with cysteine at pH 7.4 at 25 degree Celsius in the presence of 13 fold excess cysteine was reported for half-life.; type: ADME
Outline: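 Reaction with a 13-fold excess of cysteine at pH 7.4, 25 °C under rapid stirring; aliquots quenched by acidification to pH 1 at timed intervals. Remaining compound quantified by reversed-phase HPLC (UV 254 nm, internal standard), four intervals in duplicate. Half-life taken from the slope of log amount remaining vs time; rate expressed relative to β-FNA.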

[24] = molecular target: Mu-type opioid receptor (Homo sapiens) (UniProt P35372); assay: Compound was tested for irreversible antagonist activity at mu receptor by determining by ileal response to morphine after 30 min incubation at 1000 nM; type: functional
[25] = molecular target: Mu-type opioid receptor (Homo sapiens) (UniProt P35372); assay: Compound was tested for irreversible antagonist activity at mu receptor by determining by MVD response to morphine after 30 min incubation at 100 nM; type: functional
Cavia porcellus [26] = organism: Cavia porcellus; assay: Compound was tested for persistent effect, percent inhibition of twitch that is not reversed by >=20 washings following 30 -min incubation at 20 nM; none; type: functional
Cavia porcellus [27] = organism: Cavia porcellus; assay: Compound was tested for persistent effect, percent inhibition of twitch that is not reversed by >=20 washings following 30 -min incubation at 200 nM; none; type: functional
[28] = molecular target: Kappa-type opioid receptor (Homo sapiens) (UniProt P41145); assay: Compound was tested for irreversible antagonist activity at kappa receptor by determining by ileal response to ethylketazocine after 30 min incubation at 200 nM; type: functional
Mus musculus [29] = organism: Mus musculus; assay: The agonist potency was assessed by measuring the inhibition of contraction at a single concentration (200 nM); type: functional
Mus musculus [30] = organism: Mus musculus; assay: Compound was tested for persistent effect, percent inhibition contraction that is not reversed significantly by >=20 washings following a 30 min incubation at 200 nM.; type: functional
[31] = molecular target: Mu-type opioid receptor (Homo sapiens) (UniProt P35372); assay: Compound was tested for irreversible antagonist activity at mu receptor by determining by MVD response to ethylketazocine after 30 min incubation at 200 nM; type: functional
[32] = molecular target: Mu-type opioid receptor (Homo sapiens) (UniProt P35372); assay: Compound was tested for irreversible antagonist activity at mu receptor by determining by MVD response to Morphine after 30 min incubation at 200 nM; type: functional
Mus musculus [33] = organism: Mus musculus; assay: as §1; type: functional; remark: listed apart in the source
Mus musculus [34] = organism: Mus musculus; assay: Compound was tested for persistent effect, percent inhibition contraction that is not reversed significantly by >=20 washings following a 30 min incubation at 3 nM.; type: functional
[35] = molecular target: Mu-type opioid receptor (Homo sapiens) (UniProt P35372); assay: Compound was tested for irreversible antagonist activity at mu receptor by determining by MVD response to DADLE after 30 min incubation at 3 nM; type: functional
[36] = molecular target: Kappa-type opioid receptor (Homo sapiens) (UniProt P41145); assay: Compound was tested for irreversible antagonist activity at kappa receptor by determining by ileal response to ethylketazocine after 30 min incubation at 10 nM; type: functional
[37] = molecular target: Mu-type opioid receptor (Homo sapiens) (UniProt P35372); assay: Compound was tested for irreversible antagonist activity at mu receptor by determining by ileal response to morphine after 30 min incubation at 10 nM; type: functional
Cavia porcellus [38] = organism: Cavia porcellus; assay: as §3; type: functional; remark: listed apart in the source

O=C(N[C@@H]1CCC2(O)C3Cc4ccc(O)c5c4C2(CCN3CC2CC2)C1O5)C(=O)c1ccccc1 (stereo not given in full)
Inhibition (Mus musculus [1]): 44%
Ratio [2]: 1.48
Agonist potency (Mus musculus [3]): 51
Potency (Cavia porcellus [4]): 24
Ratio [5]: 0.93
Inhibition (Cavia porcellus [6]): 22%
Ratio [7]: 0.87
Ratio [8]: 6.5
Ratio [9]: 0.51
Ratio [10]: 0.56

CCOc1ccc2c(c1)C1(C)CCN(CC3CC3)C(C2=O)C1C (stereo not given) [ETHYLKETAZOCINE]
IC50 (Cavia porcellus [11]; Cavia porcellus, Muscle tissue): 9.73 nM

C=CCN1CCC23c4c5ccc(O)c4OC2[C@H](NC(=O)/C=C/C(=O)OC)CCC3(O)C1C5 (stereo not given in full)
Ratio [12]: 1.9
Agonist potency (Mus musculus [13]): 34
Ratio [14]: 1.7
Ratio [15]: 6.4
Ratio [2]: 2.2
Potency (Cavia porcellus [4]): 5.8
Ratio [5]: 1
Ratio [7]: 1.1
Ratio [8]: 4
Inhibition (Cavia porcellus [16]): 40%

COC(=O)CCC(=O)N[C@@H]1CCC2(O)C3Cc4ccc(O)c5c4C2(CCN3CC2CC2)C1O5 (stereo not given in full)
Ratio [17]: 0.92
Ratio [18]: 1
Potency (Cavia porcellus [4]): 5.3
Inhibition (Cavia porcellus [16]): 10%

C#CC(=O)N[C@@H]1CCC2(O)C3Cc4ccc(O)c5c4C2(CCN3CC2CC2)C1O5 (stereo not given in full)
Inhibition (Mus musculus [1]): 50%
Ratio [2]: 2.6
Potency (Cavia porcellus [4]): 56
Ratio [19]: 5
Ratio [5]: 0.84
Inhibition (Cavia porcellus [6]): 53%
Ratio [20]: 1.5
Ratio [7]: 1.3
Ratio [9]: 1.06

COC(=O)/C=C/C(=O)N[C@@H]1CC[C@@]2(O)[C@H]3Cc4ccc(O)c5c4[C@@]2(CCN3CC2CC2)[C@H]1O5
Ratio [21]: 1.8
Ratio [22]: 1.3
Relative rate [23]: 1
Ratio [24]: 18.8
Ratio [2]: 6
Potency (Cavia porcellus [4]): 5
Ratio [5]: 1
Ratio [7]: 1.1
Ratio [8]: 10.6
Ratio [25]: 3.9

6beta-[(Chloromercuri)acetamido]-17-(cyclopropyl-methyl)-4,5alpha-epoxy-3,14-duhydroxymorphinan Methanesulphonate [listing 1 of 2 here]
IC50 (Cavia porcellus [11]): 300 nM

CC(=O)/C=C/C(=O)N[C@@H]1CCC2(O)C3Cc4ccc(O)c5c4C2(CCN3CC2CC2)C1O5 (stereo not given in full)
Relative rate [23]: 225
inhibition (Cavia porcellus [26]): inactive
Ratio [2]: 12.5
Agonist potency (Mus musculus [3]): 31
Potency (Cavia porcellus [4]): 4.5
Ratio [5]: 0.9
Ratio [7]: 5
Ratio [8]: 30

C=C(Cl)C(=O)N[C@@H]1CCC2(O)C3Cc4ccc(O)c5c4C2(CCN3CC2CC2)C1O5 (stereo not given in full)
Relative rate [23]: 0.4
inhibition (Cavia porcellus [27]): inactive
Ratio [2]: 13.4
Potency (Cavia porcellus [4]): 1.1
Ratio [5]: 0.93
Ratio [28]: 0.88
Ratio [7]: 1.6
Ratio [8]: 6
Agonist potency (Mus musculus [29]): 44

O=C1C=CC(=O)N1[C@@H]1CCC2(O)C3Cc4ccc(O)c5c4C2(CCN3CC2CC2)C1O5 (stereo not given in full)
Relative rate [23]: 450
Ratio [15]: 1.3
Ratio [2]: 1.3
Agonist potency (Mus musculus [3]): 52
Inhibition (Mus musculus [30]): 35%
Potency (Cavia porcellus [4]): 2
Ratio [5]: 0.94
Ratio [28]: 1.4
Ratio [7]: 0.81
Ratio [8]: 1.1

O=C(CN1C(=O)C=CC1=O)N[C@@H]1CCC2(O)C3Cc4ccc(O)c5c4C2(CCN3CC2CC2)C1O5 (stereo not given in full)
Relative rate [23]: 450
Ratio [15]: 3.3
Ratio [2]: 1.5
Agonist potency (Mus musculus [3]): 240 nM
Potency (Cavia porcellus [4]): 0.6
Ratio [31]: 0.71
Ratio [5]: 0.71
Ratio [28]: 0.92
Inhibition (Cavia porcellus [6]): 21%
Ratio [7]: 1.8
Inhibition (Cavia porcellus [16]): 59%
Ratio [32]: 30

O=C(N[C@@H]1CC[C@@]2(O)[C@H]3Cc4ccc(O)c5c4[C@@]2(CCN3CC2CC2)[C@H]1O5)c1ccccc1
Ratio [2]: 1.4
Inhibition (Mus musculus [30]): 50%
Potency (Cavia porcellus [4]): 201
Ratio [5]: 0.91
Inhibition (Cavia porcellus [6]): 39%
Ratio [7]: 1
Ratio [8]: 1.9
Agonist potency (Mus musculus [29]): 29 nM
Ratio [9]: 2.3

O=C(CBr)N[C@@H]1CCC2(O)C3Cc4ccc(O)c5c4C2(CCN3CC2CC2)C1O5 (stereo not given in full)
Ratio [15]: 1.7
Ratio [2]: 3.3
Agonist potency (Mus musculus [3]): 31
Inhibition (Mus musculus [30]): 20%
Potency (Cavia porcellus [4]): 58
Ratio [5]: 0.73
Ratio [28]: 0.78
Ratio [7]: 1.5
Ratio [8]: 1.4

O=C(CSSc1ccccc1[N+](=O)[O-])N[C@@H]1CCC2(O)C3Cc4ccc(O)c5c4C2(CCN3CC2CC2)C1O5 (stereo not given in full)
inhibition (Cavia porcellus [27]): inactive
Ratio [15]: 2.5
Ratio [2]: 1.3
Agonist potency (Mus musculus [3]): 70
Potency (Cavia porcellus [4]): 1.1
Ratio [5]: 0.5
Ratio [28]: 1.3
Ratio [7]: 0.98
Ratio [8]: 1.8

6beta-[(Chloromercuri)acetamido]-17-(cyclopropyl-methyl)-4,5alpha-epoxy-3,14-duhydroxymorphinan Methanesulphonate [listing 2 of 2 here]
Ratio [17]: 1.2
Potency (Mus musculus [33]): 54 nM
inhibition (Mus musculus [34]): 20%
Ratio [35]: 1.1
Ratio [36]: 0.74
Ratio [15]: 4.2
Potency (Cavia porcellus [4]; Muscle tissue): 50
Ratio [5]: 1
Ratio [28]: 1.3
Ratio [7]: 2.6 and 0.9
Ratio [8]: 0.57
Ratio [37]: 0.75
inhibition (Cavia porcellus [38]): 26%

COC(=O)C=CC(=O)N[C@@H]1CCC2(O)C3Cc4ccc(O)c5c4C2(CCN3CC2CC2)C1O5 (stereo not given in full)
Relative rate [23]: 0.5
